Data as given in ChEMBL document CHEMBL1145815, “SYNOPSIS: SYNthesize and OPtimize System in Silico” (J Med Chem, 2003).

Assays:
[1] = tested on: MT4; assay: Logarithm of cytotoxic concentration that causes half of the cells to die in mock-infected MT-4 cell cultures; assay type: functional, Homo sapiens
In short: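 Mock-infected MT-4 cell cultures exposed to compound; viability read spectrophotometrically as mitochondrial dehydrogenase reduction of yellow MTT to blue formazan in metabolically active cells. CC50 taken as the concentration killing half the cells, run alongside HIV-infected cultures.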

[2] = Logarithm of inhibitory concentration against HIV-induced cytopathogenicity in MT-4 cell cultures; assay type: functional, cell-based; settings: Human immunodeficiency virus 1, MT4
In short: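 Protection of MT-4 cell cultures against HIV-induced cytopathogenicity. Reduction of yellow MTT to blue formazan by mitochondrial dehydrogenases of metabolically active cells is read spectrophotometrically in HIV- and mock-infected cultures. IC50 is the concentration giving 50% protection against HIV-induced cytopathogenicity. CC50 is the concentration killing half the cells in mock-infected cultures.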

Structure (SMILES) | pCC50 [1] | IC50 [2]
S=C(NCc1ccc(Cl)c(Cl)c1)Nc1cccnc1 | 4.4 | > 39.8 µM
N#Cc1ccc(O)c(NC(=O)Nc2cccc(F)c2)c1 | <4 | > 100 µM
COC(C/N=C(\S)Nc1c(Br)cc(Cl)cc1Br)OC | <4 | 25.1 µM
O=C(Nc1cccnc1)Nc1nc(Cl)ccc1Cl | <4 | 31.6 µM
O=C(Cc1ccc(I)cc1)Nc1ncccc1O | <4 | > 100 µM
NC(=O)N/N=C\c1ccccc1NCc1ccccn1 | <4 | 6.31 µM
CC(C)n1c(O)nnc1Sc1cccc(C(F)(F)F)c1 | <4 | 79.4 µM
NC(=O)N/N=C\c1cc(Cl)ccc1Nc1cccc(Cl)c1 | <4 | 2.51 µM
CCCc1cc(O)nc(SCC(C)(C)c2ccccc2)n1 | <4.3 | 15.8 µM
O=C(N/N=C(\S)Nc1cc(Cl)cc(Cl)c1)c1ccccc1F | 5.1 | > 7.94 µM
CSc1cccnc1C(=O)NCc1ccc(N)cc1 | <4 | 39.8 µM
COc1cccc(CC/N=C(\S)Nc2ccc(C#N)cc2)c1 | 4.3 | 1.58 µM
O=C1NCCCC1C(=O)NNC(=S)Nc1cc(Cl)cc(Cl)c1 (centres undefined) | 4.3 | > 50.1 µM
CC(Nc1ncccc1C(N)=O)c1cccc(Cl)c1 (centres undefined) | <4 | 12.6 µM
CC(NCCc1cccs1)c1cc(C#N)ccc1O (centres undefined) | <4 | > 100 µM
Oc1cc(O)cc(CNc2cc(Cl)c(Cl)c(Cl)c2)c1 | 4.3 | > 50.1 µM
CC(C)(C)c1nc(COc2ccc(C(N)=O)c(O)c2)no1 | <4 | > 100 µM
